Measured values of several laboratories.
Compare with care: the assays were run in different laboratories. pEC50, pIC50: −log10 of the molar value.
Read-out: cell growth or viability

The pIC50 of `CCCC(=O)Nc1ccc(-c2ccc3ncn(Cc4ccccc4)c(=O)c3c2)cn1` is reported as < 5.00 (NCI-H1975; CCK-8; 72 h).
For `NCCC(=O)Nc1ccccc1/N=c1\cc(-c2ccc3nc(N)oc3c2)oc2ccccc12`, the inhibition was 43.6% (NCI-H1975; CCK-8; 1 µM).
`Cc1nc(Nc2ncc(C(=O)Nc3c(C)cccc3Cl)s2)cc(N2CC[C@H](O)C2)n1` has an inhibition of 91% (KARPAS-422; ATP luminescence; 10 µM, 72 h).
For `NCCC(=O)Nc1ccccc1/N=c1\cc(-c2ccc3nc(N)oc3c2)oc2ccc(O)cc12`, the inhibition was 7.56% (NCI-H1975; CCK-8; 1 µM).
`O=C(Nc1cccc(F)c1)Nc1nc2cc(-c3ccc4ncn(CCN5CCOCC5)c(=O)c4c3)ccc2s1` has a pIC50 of < 4.70 (NCI-H1975; MTT; 72 h).
With `O=C(Nc1ccc(-c2ccc3ncn(Cc4ccccc4)c(=O)c3c2)cn1)C1CCCC1` the pIC50 was < 5.00 (NCI-H1975; CCK-8; 72 h).
With `NCCCCC(=O)Nc1ccccc1/N=c1\cc(-c2ccc3c(c2)OCO3)oc2ccccc12` the inhibition was -2.12% (NCI-H1975; CCK-8; 1 µM).
The pIC50 of `CCCCC(=O)Nc1ccc(-c2ccc3ncn(CCCC)c(=O)c3c2)cn1` is reported as 6.51 (NCI-H1975; CCK-8; 72 h).
`CCCCCCCCCCCCCCCCCCOc1ccccc1CC(=O)OCC[N+]1(C)CCCC1` has an inhibition of 31.9% (NCI-H322M; SRB; 10 µM).
The pEC50 of `C[C@H](Nc1ccc2c(c1)OCCn1cc(N3C(=O)OC[C@H]3C(F)F)nc1-2)C(N)=O` is reported as 7.13 (KPL4; ATP luminescence; 5 days).
With `O=C(Nc1cc(C(F)(F)F)cc(C(F)(F)F)c1)Nc1nc2cc(-c3ccc4ncn(Cc5ccccc5)c(=O)c4c3)ccc2s1` the pIC50 was < 4.70 (NCI-H1975; MTT; 72 h).
The inhibition of `CCCCCCCCCCCCCCCCCCOc1ccc(CC(=O)OCC[N+]2(C)CCCCC2)cc1` is reported as 3.63% (NCI-H322M; SRB; 10 µM).
The pIC50 of `CCCCn1cnc2ccc(-c3ccc(NC(=O)NCc4ccccc4)nc3)cc2c1=O` is reported as 6.54 (NCI-H1975; CCK-8; 72 h).
The inhibition of `COc1ccc2/c(=N/c3ccccc3NC(=O)CN)cc(-c3ccc4c(c3)OCCO4)oc2c1` is reported as 8.23% (NCI-H1975; CCK-8; 1 µM).
`COc1ccc(C(=O)Nc2nc3cc(-c4ccc5ncn(Cc6ccccc6)c(=O)c5c4)ccc3s2)cc1` gave a pIC50 of < 4.70 (NCI-H1975; MTT; 72 h).
With `CCCCC(=O)Nc1ccc(-c2ccc3ncn(CCF)c(=O)c3c2)cn1` the pIC50 was 6.72 (NCI-H1975; CCK-8; 72 h).
`NCCC(=O)Nc1ccccc1/N=c1\cc(-c2ccc3nc(N)oc3c2)oc2ccc(F)cc12` gave an inhibition of 63.7% (NCI-H1975; CCK-8; 1 µM).
`O=C(Nc1ccc(Br)cc1)Nc1nc2cc(-c3ccc4ncn(Cc5ccccc5)c(=O)c4c3)ccc2s1` gave a pIC50 of < 4.70 (NCI-H1975; MTT; 72 h).
`CCCCCCCCCCCCCCCCCCOc1ccccc1CC(=O)OCC[N+]1(C)CCOCC1` has an inhibition of 20.2% (NCI-H322M; SRB; 10 µM).
